Results from ChEMBL document CHEMBL1123812, “Pyrroloisoquinoline antidepressants. 2. In-depth exploration of structure-activity relationships” (J Med Chem, 1987).
The source made the active and inactive calls.

Experiments:
Rattus norvegicus [1] = species: Rattus norvegicus; experiment: Ability to inhibit the uptake of tritiated dopamine (DA) 0.1 uM concentration; format: functional
Outline: (§1)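 Male Wistar rat brain synaptosomes (P2 fraction): hypothalamus for NE, striatum for DA, cerebral cortex for 5-HT. Buffer is Tris- or HEPES-buffered salt medium with glucose, ascorbate and nialamide, pH 7.4 at 37 °C. Preincubated 10 min at 37 °C with compound. Uptake started with [3H]NE 100–300 nM, [3H]DA 50–300 nM or [3H]5-HT 100–200 nM, incubated 3 min (DA) or 6–10 min (NE, 5-HT). Blanks held on ice. Filtered, counted by scintillation.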

[2] = target: Sodium-dependent serotonin transporter (Rattus norvegicus) (UniProt P31652); experiment: Ability to inhibit the uptake of [3H]- serotonin(5-HT) 0.1 uM concentration at rat brain synaptosomes; format: functional, subcellular; outline: as §1
Mus musculus [3] = species: Mus musculus; experiment: Gross behavioral effects ascertained in mice; W indicates weak stimulant or depressant activity of little significance.; format: functional, organism-based
Outline: (§2)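 Male Swiss Webster mice, 18–24 g, three per dose, given ip doses of 1, 3, 10, 30, 100 and 300 mg/kg. Observed for gross behavior and held for 4 days. Scored as weak (W), stimulant (S), depressant (D) or convulsant (C).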

[4] = target: Norepinephrine transporter (Rattus norvegicus) (UniProt Q9WTR4); experiment: Ability to inhibit the uptake of [3H]norepinephrine (NE) 0.1 uM concentration at rat brain synaptosomes; format: functional, subcellular; outline: as §1
Mus musculus [5] = experiment: (§3) Ability to antagonise intraperitoneal dose; inactive (<10% antagonism) at 30 mgjkg is represented as I-30.; format: functional, organism-based
Outline: (§4)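 Swiss Webster male albino mice, nonfasted, 18–24 g, 10 per dose and in saline control. Compound given ip 30 min before TBZ 32 mg/kg ip. Motor activity and ptosis scored. Response corrected by Abbott's formula when control response was 90% or less. Doses expressed as free base.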

Rattus norvegicus [6] = experiment: Ability to inhibit the uptake of tritiated serotonin(5-HT) at 0.1 mg/kg concentration; format: functional
Mus musculus [7] = species: Mus musculus; experiment: Gross behavioral effects ascertained in mice; D indicates significant depressant properties.; format: functional, organism-based
Outline: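 Male Swiss Webster albino mice, 18–24 g, three per dose, given ip 1, 3, 10, 30, 100 and 300 mg/kg. Gross behaviour observed and held 4 days. Estimated LD50 range from lethality count on day 4. Scored as weak stimulant/depressant, significant stimulant, significant depressant or overt convulsant.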

Mus musculus [8] = experiment: Ability to antagonise tetrabenazine (TBZ)-induced depression measured in mice for ptosis by 10 mg/kg i.p. dose; inactive (<10% antagonism) at 30 mgjkg is represented as I-30.; format: functional, organism-based; set-up: dose 10 mg/kg; outline: as §4
Mus musculus [9] = species: Mus musculus; experiment: Antagonism of tetrabenazine (TBZ)-induced depression in mice measured for ptosis; format: functional; conditions: Mus musculus; read-out: ED50
Outline: (§5)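 Nonfasted male Swiss Webster mice, 18–24 g, ten per dose level and in saline controls. Test compound given ip 30 min before tetrabenazine 32 mg/kg ip; dose expressed as free base. Motor activity and ptosis scored. Control response ≤90% corrected by Abbott's formula.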

Mus musculus [10] = species: Mus musculus; experiment: Antagonism of tetrabenazine (TBZ)-induced depression measured in mice by motor activity; format: functional; conditions: Mus musculus; read-out: ED50; outline: as §5
[11] = target: Norepinephrine transporter (Rattus norvegicus, UniProt Q9WTR4); experiment: Inhibition of uptake of tritiated norepinephrine (NE) in rat synaptosomes; format: subcellular, Brain
[12] = target: Serotonin 2 (5-HT2) receptor (Rattus norvegicus, UniProt P30994+P08909+P14842); experiment: (§6) Binding affinity towards 5-hydroxytryptamine 2 receptor at 1.0 uM concentration; format: protein assay
[13] = target: Sodium-dependent dopamine transporter (Rattus norvegicus, UniProt P23977); experiment: Inhibition of the uptake of tritiated dopamine (DA) in rat synaptosomes; format: subcellular, Brain
[14] = target: Sodium-dependent serotonin transporter (Rattus norvegicus) (UniProt P31652); experiment: Inhibition of tritiated serotonin(5-HT) uptake at 0.1 uM concentration; format: functional; outline: as §1
[15] = target: D(2) dopamine receptor (Rattus norvegicus) (UniProt P61169); experiment: Binding affinity towards dopamine receptor D2 at 1.0 uM concentration
Outline: (§7)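 Rat brain crude synaptic membranes in 20 mM NaHEPES pH 7.5. Ligands: α1 cortex […] 0.4 nM, nonspecific with (-)-NE 100 μM, 30 min at 25 °C. […] D2 striatum [3H]spiperone 0.05 nM with (+)-butaclamol 1 μM, 45 min at 37 °C. S1 cortex [3H]5-HT 1 nM plus glutathione and MgCl2, with 5-HT 10 μM, 20 min at 37 °C. […] Samples filtered on GF/B and counted.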

[16] = target: Serotonin 2 (5-HT2) receptor (Rattus norvegicus) (UniProt P30994+P08909+P14842); experiment: as §6; format: protein assay; outline: as §7
[17] = target: Sodium-dependent dopamine transporter (Rattus norvegicus) (UniProt P23977); experiment: Inhibition of tritiated dopamine (DA) uptake at 0.1 uM concentration; format: functional; outline: as §1
Rattus norvegicus [18] = species: Rattus norvegicus; experiment: Ability to inhibit the uptake of tritiated norepinephrine (NE); format: functional; outline: as §1
[19] = target: Serotonin 1 (5-HT1) receptor (Rattus norvegicus) (UniProt P28564+P30940+P19327+P28565); experiment: Binding affinity towards serotonin S1 receptor at 1.0 uM; format: protein assay; outline: as §7
Mus musculus [20] = experiment: as §3; format: functional, organism-based; outline: as §5; remark: listed apart in the source
Rattus norvegicus [21] = species: Rattus norvegicus; experiment: Ability to inhibit the uptake of tritiated serotonin(5-HT) %inhibition; format: functional
Outline: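 Rat brain synaptosomes (male Wistar P2 fraction) from hypothalamus (NE), striatum (DA) or cerebral cortex (5-HT), in Tris or HEPES Krebs-type medium with nialamide, pH 7.4. Preincubation 10 min at 37 °C with compound. Then [3H]NE 100–300 nM, [3H]DA 50–300 nM or [3H]5-HT 100–200 nM added for 3 min (DA) or 6–10 min (NE, 5-HT). Blanks kept on ice. Filtration and scintillation counting. Percent inhibition at 0.100 μM when weak.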

Mus musculus [22] = experiment: Ability to antagonise intraperitoneal dose; inactive (<10% antagonism) at 30 mg/kg is represented as I-30.; format: functional, organism-based; set-up: dose 30 mg/kg; outline: as §5
[23] = target: Adrenergic receptor alpha-2 (Rattus norvegicus) (UniProt P22086+P19328+P22909); experiment: Binding affinity towards alpha-2 adrenergic receptor at 1.0 uM concentration; format: protein assay
[24] = target: D(1A) dopamine receptor (Rattus norvegicus) (UniProt P18901); experiment: Binding affinity towards dDopamine receptor D1 at 1.0 uM concentration; outline: as §7
[25] = target: T1, Adrenergic receptor alpha-1 (Rattus norvegicus, UniProt P15823+P23944+P43140); experiment: Binding affinity towards alpha-1 adrenergic receptor; format: protein assay
T1 sequence (P15823 whole entry): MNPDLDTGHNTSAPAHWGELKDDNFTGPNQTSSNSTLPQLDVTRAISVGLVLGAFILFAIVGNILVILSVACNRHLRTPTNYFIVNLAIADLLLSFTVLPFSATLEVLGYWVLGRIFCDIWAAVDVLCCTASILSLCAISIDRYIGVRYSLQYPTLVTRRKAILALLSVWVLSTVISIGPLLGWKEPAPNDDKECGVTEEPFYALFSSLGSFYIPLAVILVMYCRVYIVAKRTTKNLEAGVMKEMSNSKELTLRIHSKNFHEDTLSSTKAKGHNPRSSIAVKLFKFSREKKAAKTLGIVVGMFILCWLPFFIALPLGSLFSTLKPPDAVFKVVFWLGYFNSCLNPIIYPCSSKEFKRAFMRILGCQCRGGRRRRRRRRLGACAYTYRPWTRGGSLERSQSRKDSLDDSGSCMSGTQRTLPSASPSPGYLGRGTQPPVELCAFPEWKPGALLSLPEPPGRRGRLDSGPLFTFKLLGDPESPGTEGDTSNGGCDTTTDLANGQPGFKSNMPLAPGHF
T1 sequence (P23944 whole entry): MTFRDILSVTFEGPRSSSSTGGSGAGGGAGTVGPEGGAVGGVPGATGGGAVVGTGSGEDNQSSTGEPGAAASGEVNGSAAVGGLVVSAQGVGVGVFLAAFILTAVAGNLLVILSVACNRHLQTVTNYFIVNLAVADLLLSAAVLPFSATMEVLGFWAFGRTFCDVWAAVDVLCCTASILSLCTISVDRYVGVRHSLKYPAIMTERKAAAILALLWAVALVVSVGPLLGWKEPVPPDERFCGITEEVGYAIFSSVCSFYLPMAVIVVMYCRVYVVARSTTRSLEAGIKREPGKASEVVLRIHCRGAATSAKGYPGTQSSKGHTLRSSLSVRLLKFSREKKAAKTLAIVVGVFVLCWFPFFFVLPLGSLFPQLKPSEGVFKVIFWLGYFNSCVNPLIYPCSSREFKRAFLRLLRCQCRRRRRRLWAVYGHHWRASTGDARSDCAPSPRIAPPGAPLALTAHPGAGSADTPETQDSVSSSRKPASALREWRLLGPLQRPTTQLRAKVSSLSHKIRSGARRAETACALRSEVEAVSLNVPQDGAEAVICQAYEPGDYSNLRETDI
T1 sequence (P43140 whole entry): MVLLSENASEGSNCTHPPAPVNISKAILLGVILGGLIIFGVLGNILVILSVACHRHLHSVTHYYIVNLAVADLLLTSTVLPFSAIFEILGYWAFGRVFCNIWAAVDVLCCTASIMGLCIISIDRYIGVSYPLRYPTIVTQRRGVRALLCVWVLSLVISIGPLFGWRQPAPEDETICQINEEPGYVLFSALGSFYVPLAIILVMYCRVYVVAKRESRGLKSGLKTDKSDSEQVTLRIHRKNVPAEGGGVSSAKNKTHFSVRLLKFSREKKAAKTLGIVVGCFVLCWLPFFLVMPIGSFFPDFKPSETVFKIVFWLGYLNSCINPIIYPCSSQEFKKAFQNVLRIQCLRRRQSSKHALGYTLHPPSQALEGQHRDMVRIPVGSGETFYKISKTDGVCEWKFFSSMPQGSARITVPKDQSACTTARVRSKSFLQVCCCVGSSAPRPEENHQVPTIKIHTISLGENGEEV

Mus musculus [26] = species: Mus musculus; experiment: Gross behavioral effects ascertained in mice; S indicates significant stimulant properties.; format: functional, organism-based; outline: as §2
[27] = target: Muscarinic acetylcholine receptor (Rattus norvegicus) (UniProt P08482+P08483+P08485+P08911+P10980); experiment: Binding affinity towards Muscarinic acetylcholine receptor at 1.0 uM concentration; format: protein assay
Rattus norvegicus [28] = species: Rattus norvegicus; experiment: Ability to inhibit the uptake of tritiated norepinephrine (NE) at 0.1 uM concentration; format: functional; outline: as §1
Rattus norvegicus [29] = species: Rattus norvegicus; experiment: Ability to inhibit the uptake of tritiated dopamine (DA) at 1 uM concentration; format: functional
Outline: (§8)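 Rat synaptosomal uptake as above: striatal P2 for [3H]DA (50–300 nM, 3 min) and cortical P2 for [3H]5-HT (100–200 nM, 6 min). 37 °C after 10-min preincubation with compound. […] Blanks incubated in ice water. Filter-retained tritium counted by liquid scintillation.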

Rattus norvegicus [30] = species: Rattus norvegicus; experiment: Ability to inhibit the uptake of tritiated serotonin(5-HT) at 1 uM concentration; format: functional; outline: as §8

Sodium-dependent serotonin transporter (Rattus norvegicus), sequence (P31652 whole entry): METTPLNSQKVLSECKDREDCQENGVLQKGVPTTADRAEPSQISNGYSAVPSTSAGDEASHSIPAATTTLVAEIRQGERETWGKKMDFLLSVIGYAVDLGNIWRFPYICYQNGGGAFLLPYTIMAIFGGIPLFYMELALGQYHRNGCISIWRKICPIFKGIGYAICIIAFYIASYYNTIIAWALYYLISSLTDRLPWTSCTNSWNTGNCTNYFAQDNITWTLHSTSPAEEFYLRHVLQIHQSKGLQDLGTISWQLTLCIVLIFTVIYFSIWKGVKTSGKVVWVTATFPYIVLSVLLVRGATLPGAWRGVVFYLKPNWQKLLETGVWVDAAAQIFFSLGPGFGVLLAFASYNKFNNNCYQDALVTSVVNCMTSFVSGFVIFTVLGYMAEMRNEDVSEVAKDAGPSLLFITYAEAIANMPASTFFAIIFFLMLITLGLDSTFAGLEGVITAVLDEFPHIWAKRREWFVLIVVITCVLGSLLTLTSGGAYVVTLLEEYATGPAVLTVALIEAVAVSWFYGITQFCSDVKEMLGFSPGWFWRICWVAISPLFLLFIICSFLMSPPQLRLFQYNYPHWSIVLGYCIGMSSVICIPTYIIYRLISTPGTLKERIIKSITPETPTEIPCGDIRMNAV
Sodium-dependent dopamine transporter, sequence (P23977 whole entry): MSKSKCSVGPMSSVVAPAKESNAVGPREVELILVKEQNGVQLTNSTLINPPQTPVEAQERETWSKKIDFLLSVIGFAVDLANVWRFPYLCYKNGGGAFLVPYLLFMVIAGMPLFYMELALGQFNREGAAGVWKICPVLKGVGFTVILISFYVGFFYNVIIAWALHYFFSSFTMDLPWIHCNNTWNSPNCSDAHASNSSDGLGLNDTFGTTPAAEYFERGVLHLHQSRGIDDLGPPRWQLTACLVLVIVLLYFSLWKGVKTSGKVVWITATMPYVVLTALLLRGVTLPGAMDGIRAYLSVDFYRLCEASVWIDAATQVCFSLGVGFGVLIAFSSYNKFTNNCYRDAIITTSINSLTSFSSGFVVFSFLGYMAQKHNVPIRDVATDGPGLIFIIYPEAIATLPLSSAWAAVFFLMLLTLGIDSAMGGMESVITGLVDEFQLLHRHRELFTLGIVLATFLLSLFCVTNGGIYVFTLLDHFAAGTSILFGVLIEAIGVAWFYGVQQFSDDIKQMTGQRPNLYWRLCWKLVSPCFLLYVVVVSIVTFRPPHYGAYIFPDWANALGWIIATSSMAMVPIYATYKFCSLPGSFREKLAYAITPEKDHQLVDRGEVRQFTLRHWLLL
D(2) dopamine receptor (Rattus norvegicus), sequence (P61169 whole entry): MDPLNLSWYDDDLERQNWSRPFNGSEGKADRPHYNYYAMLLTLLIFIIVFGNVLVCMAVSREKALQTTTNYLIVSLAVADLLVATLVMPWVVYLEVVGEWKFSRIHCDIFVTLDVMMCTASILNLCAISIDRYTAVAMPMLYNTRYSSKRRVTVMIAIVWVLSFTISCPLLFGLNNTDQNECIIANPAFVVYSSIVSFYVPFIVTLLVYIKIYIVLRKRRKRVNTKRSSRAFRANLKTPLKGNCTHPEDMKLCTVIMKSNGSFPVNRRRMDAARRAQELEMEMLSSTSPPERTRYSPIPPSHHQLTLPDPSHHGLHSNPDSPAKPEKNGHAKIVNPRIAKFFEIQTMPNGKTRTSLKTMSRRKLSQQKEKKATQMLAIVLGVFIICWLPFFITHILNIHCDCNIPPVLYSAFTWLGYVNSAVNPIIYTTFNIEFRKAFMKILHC
Norepinephrine transporter, sequence (Q9WTR4 whole entry): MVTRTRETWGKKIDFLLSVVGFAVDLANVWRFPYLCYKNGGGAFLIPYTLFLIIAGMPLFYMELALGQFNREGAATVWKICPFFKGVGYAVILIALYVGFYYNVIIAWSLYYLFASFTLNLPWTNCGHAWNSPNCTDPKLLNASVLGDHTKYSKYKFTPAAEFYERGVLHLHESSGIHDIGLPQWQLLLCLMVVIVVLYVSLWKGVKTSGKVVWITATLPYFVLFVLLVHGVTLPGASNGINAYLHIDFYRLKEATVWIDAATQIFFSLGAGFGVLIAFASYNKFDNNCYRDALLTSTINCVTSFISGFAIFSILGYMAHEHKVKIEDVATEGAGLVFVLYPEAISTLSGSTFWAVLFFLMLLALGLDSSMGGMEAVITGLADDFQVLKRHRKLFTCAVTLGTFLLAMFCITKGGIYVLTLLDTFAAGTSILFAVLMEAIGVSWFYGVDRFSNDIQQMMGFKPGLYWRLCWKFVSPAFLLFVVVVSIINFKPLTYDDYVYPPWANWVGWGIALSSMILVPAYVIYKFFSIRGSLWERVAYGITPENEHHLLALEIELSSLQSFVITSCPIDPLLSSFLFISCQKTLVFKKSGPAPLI
Sodium-dependent dopamine transporter (Rattus norvegicus), sequence (P23977 whole entry): as the sequence (P23977 whole entry) above
Norepinephrine transporter (Rattus norvegicus), sequence (Q9WTR4 as listed by the source): as the sequence (Q9WTR4 whole entry) above
Serotonin 2 (5-HT2) receptor (Rattus norvegicus), sequence (P08909 whole entry, looked up): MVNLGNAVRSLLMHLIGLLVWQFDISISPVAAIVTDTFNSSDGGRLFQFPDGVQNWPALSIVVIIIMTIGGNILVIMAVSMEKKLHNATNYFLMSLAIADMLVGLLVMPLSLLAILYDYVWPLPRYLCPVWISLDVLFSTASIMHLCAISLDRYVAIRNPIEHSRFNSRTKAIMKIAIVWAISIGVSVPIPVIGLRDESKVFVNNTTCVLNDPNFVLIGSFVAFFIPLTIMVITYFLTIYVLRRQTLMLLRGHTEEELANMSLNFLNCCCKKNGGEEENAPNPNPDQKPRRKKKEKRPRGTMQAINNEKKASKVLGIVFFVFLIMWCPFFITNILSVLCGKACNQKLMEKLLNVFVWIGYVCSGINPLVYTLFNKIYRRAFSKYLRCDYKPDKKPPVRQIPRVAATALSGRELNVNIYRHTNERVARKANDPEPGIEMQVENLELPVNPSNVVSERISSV
Serotonin 2 (5-HT2) receptor (Rattus norvegicus), sequence (P14842 whole entry, looked up): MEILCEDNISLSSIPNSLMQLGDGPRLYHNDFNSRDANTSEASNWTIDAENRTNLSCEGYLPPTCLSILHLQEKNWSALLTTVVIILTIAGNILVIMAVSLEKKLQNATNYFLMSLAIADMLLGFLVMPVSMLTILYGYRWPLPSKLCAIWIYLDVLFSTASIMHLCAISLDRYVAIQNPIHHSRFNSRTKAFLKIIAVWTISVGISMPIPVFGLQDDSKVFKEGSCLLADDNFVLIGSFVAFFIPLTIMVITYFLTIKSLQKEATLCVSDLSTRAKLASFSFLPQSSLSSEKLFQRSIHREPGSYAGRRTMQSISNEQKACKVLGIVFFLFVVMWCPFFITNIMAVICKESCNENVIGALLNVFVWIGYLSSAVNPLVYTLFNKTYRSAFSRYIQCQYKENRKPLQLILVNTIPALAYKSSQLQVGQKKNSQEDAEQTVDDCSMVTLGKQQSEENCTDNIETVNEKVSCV
Serotonin 2 (5-HT2) receptor (Rattus norvegicus), sequence (P30994 whole entry, looked up): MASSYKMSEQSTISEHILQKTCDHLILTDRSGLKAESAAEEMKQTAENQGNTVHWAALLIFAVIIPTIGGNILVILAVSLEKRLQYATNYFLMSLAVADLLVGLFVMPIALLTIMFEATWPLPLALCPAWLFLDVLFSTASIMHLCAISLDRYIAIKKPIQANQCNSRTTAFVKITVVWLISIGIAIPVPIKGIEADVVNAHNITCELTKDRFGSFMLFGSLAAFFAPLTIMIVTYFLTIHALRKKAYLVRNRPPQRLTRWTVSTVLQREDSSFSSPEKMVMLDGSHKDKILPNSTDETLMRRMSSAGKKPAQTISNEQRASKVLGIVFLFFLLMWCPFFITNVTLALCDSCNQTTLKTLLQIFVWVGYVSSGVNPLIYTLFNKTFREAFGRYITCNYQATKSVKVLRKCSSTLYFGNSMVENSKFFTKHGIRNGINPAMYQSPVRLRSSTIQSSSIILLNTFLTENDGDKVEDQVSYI
D(1A) dopamine receptor (Rattus norvegicus), sequence (P18901 whole entry): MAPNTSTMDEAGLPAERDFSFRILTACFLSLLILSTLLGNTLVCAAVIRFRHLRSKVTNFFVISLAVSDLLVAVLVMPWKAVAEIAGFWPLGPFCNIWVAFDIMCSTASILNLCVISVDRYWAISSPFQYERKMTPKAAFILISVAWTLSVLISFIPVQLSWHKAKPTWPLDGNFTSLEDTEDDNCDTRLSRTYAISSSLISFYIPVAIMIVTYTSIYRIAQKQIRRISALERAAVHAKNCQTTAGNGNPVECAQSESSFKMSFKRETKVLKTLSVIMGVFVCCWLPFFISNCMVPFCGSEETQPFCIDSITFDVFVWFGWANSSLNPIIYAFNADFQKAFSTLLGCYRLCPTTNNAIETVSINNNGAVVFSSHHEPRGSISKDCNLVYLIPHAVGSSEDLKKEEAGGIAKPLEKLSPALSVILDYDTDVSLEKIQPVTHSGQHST

## c1ccc([C@@H]2CN3CCCC[C@H]3c3ccccc32)cc1
Rattus norvegicus [1]
  Ki: 1000 nM
[2]
  inhibition: 11%
Mus musculus [3]
  behavior: Weak
[4]
  inhibition: 27%

## c1ccc([C@@H]2CN3CCC[C@H]3c3ccsc32)cc1
Mus musculus [5]
  ED50: inactive
Rattus norvegicus [6]
  inhibition in vivo at 0.1 mg/kg: 28%
Mus musculus [7]
  behavior: Significant depressant
Mus musculus [8]
  ED50: inactive

## O=C(Nc1ccccc1)Nc1ccc([C@@H]2CN3CCC[C@H]3c3ccccc32)cc1
Mus musculus [9]
  ED50: 10 mg/kg
Mus musculus [10]
  ED50: > 60 mg/kg
[11]
  Ki: 41.3 nM
[12]
  Ki: 54 nM
[13]
  Ki: 9.8 nM

## Br.Fc1ccc([C@@H]2CN3CCC[C@H]3c3cc(F)ccc32)cc1
[14]
  inhibition: 21%
[15]
  inhibition: 48%
Mus musculus [9]
  ED50: 1.6 mg/kg
[16]
  inhibition: 5%
[17]
  inhibition: 38%
Rattus norvegicus [18]
  Ki: ~100 nM
Mus musculus [10]
  ED50: > 60 mg/kg
Mus musculus [3]
  behavior: Partial stimulant
[19]
  inhibition: -9%

## Br.c1csc([C@@H]2CN3CCC[C@H]3c3ccsc32)c1
Mus musculus [7]
  behavior: Significant depressant
Mus musculus [20]
  ED50: inactive
Rattus norvegicus [21]
  Inhibition: 2%
Mus musculus [22]
  ED50: inactive

## Br.Oc1ccc([C@@H]2CN3CCC[C@@H]3c3ccccc32)cc1
[23]
  inhibition: 70%
[24]
  inhibition: 27%
[15]
  inhibition: 65%
Mus musculus [9]
  ED50: 0.09 mg/kg
[25]
  Ki: 252 nM
Mus musculus [26]
  behavior: Stimulant
Mus musculus [10]
  ED50: 0.4 mg/kg
[11]
  Ki: 0.74 nM
[13]
  Ki: 5.1 nM
[27]
  inhibition: 3%

## Clc1ccc([C@@H]2CN3CCC[C@H]3c3ccccc32)c(Cl)c1
Rattus norvegicus [28]
  Inhibition: 31%
Rattus norvegicus [29]
  Inhibition: 34%
Rattus norvegicus [30]
  Inhibition: 52%
